Measurements published in PMC3100537 (Biochemistry, 2011).
“And” between values parts separate entries of the source, which are not always exact repeats. Equal values may be shown once.

Tests used:
physchem = settings: pH 7.4, aqueous buffer
[1] = Non-denaturing gradient gel electrophoresis; type: physicochemical; settings: Native-PAGE 4–20% Tris-glycine gel; stock solutions 1 mg/ml PBS, pH 7.4; 3 μg per well
[2] = Circular dichroism spectroscopy, secondary structure; type: physicochemical
Outline: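 Lipid-free peptide in 10 mM sodium phosphate, pH 7.4, at 25°C; 2 mg/ml stock diluted in the same buffer to 6–310 μM (18–1000 μg/ml). Four scans at 20 nm/min averaged per concentration. α-Helicity derived from molar ellipticity at 222 nm; [θ]222/[θ]208 ratio plotted against concentration. For TFE, 0.2 mg/ml peptide held ±50% TFE for 30 min at 25°C before scanning (n=3).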

[3] = Small angle X-ray scattering; type: physicochemical
Outline: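 Concentration-scaled intensity at q = 0 converted to mass by calibration against lysozyme, xylanase and BSA. Ab initio shape from ten averaged modelling runs. Two independent peptide preparations measured.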

[4] = DMS cross-linking / SDS-PAGE of self-associated forms; type: physicochemical; settings: 20-fold molar excess DMS, 3 h, 25 °C; SDS-PAGE 10–20% Tricine gel
Outline: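 Peptide at various concentrations reacted with 20-fold molar excess dimethylsuberimidate for 3 h at 25°C, then quenched with 50 mM Tris-HCl. Mixed with SDS loading buffer, boiled 1 min, and run on 10–20% Tris-Tricine SDS-PAGE. Protein stain visualized cross-linked species, sized against 1.7–40 kDa markers.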

J774 mouse macrophages = settings: lipid-free peptide; cited from earlier work
[5] = Gel-filtration chromatography; type: physicochemical
Outline: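 Size-exclusion FPLC on Superdex 75 or Superdex Peptide columns equilibrated in PBS (10 mM phosphate, 150 mM NaCl, pH 7.4), run at 0.5 ml/min at room temperature. 0.2 ml of peptide stock (0.125 to 140 mg/ml; concentration set by A280) injected, with elution read at 280 or 215 nm. Columns calibrated with molecular weight standards. Stocks also run after 2 years' sterile storage at 4°C or 24 h at 37°C.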

solubility (physchem) [µg/mL]	α-helical content, presence of 50% TFE ([2]; 0.2 mg/ml, 50% TFE) [%]	α-helical content, absence of TFE ([2]; 0.2 mg/ml, no TFE) [%]	SAXS MW relative to monomeric weight of the peptide (3230 Da) ([3]; 2–8 mg/ml PBS pH 7.4)	aggregation detected from X-ray intensity profiles ([3]; peptide at 2–8 mg/ml PBS)	concentration range of dissociation of the tetrameric assembly to monomers [4] [mg/ml]	gel-filtration profile after prolonged storage ([5]; 2 years in PBS at 4 °C under sterile conditions, data not shown)	concentration at which monomeric ATI-5261 predominated ([5]; FPLC (Superdex 75 and Peptide columns) and SDS-PAGE/DMS cross-linking) [ng/mL]	concentration at which peptide monomers were predominant ([5]; FPLC, allowing for ~10-fold dilution on the columns, PBS pH 7.4) [ng/mL]	MW of the peptide assembly by FPLC ([5]; Superdex Peptide 10/300 GL column, 1 mg peptide/ml, PBS, A215, calibrated with (Gly)6, aprotinin, ribonuclease A) [kDa]	gel-filtration profile after incubation at 37 °C ([5]; incubation at 37 °C for 24 h, data not shown)	α-helical content, extensively diluted sample ([2]; 6 μM, i.e. 18 μg/ml, 10 mM phosphate buffer pH 7.4, 25 °C) [%]	α-helical content with 50% TFE compared to controls with no TFE ([2]; 0.2 mg/ml, 10 mM phosphate pH 7.4, 30 min TFE at 25 °C, n=3)	222/208 ellipticity ratio ([2]; 50% TFE)	α-helical content ([2]; lipid-free peptide, 10 mM phosphate buffer pH 7.4, 25 °C, 0.2 mg/ml (62 μM), from molar ellipticity at 222 nm, mean ± SD, n=4) [%]	Substance	migration form on non-denaturing gel (aggregation) [1]	concentration of saturation in cholesterol efflux (J774 mouse macrophages) [µg/mL]
~1000	49	28													Ac-DWFKAFYDKVAEKFKEAF-NH2 [peptide 4F, reference compound]	aggregated as high molecular weight (HMW) species	
			~4 times and 4.1 times	Little or no aggregation	0.5 to 0.025	not altered	≤ 25000	< 25000	12.8	not altered	82.6	remained unchanged	< 1	74.1±6.8	Ac-EVRSKLEEWFAAFREFAEEFLARLKS-NH2 [ATI-5261]	low molecular weight (LMW) band	3
